Entries after “also recorded” stand apart in the source; their conditions may differ.
Legend:
[1] = system: skinned rat ventricular papillary muscle; test: Force-pCa contractility of skinned rat ventricular papillary muscle; format: cell-based; conditions: 20 μM peptide, 15°C
Procedure, shortened: (§1)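 Left ventricular papillary muscle was cryosectioned at 35 μm, cut into 140–150 μm strips and stored at −20°C in glycerol relaxing buffer. Strips were clip-mounted, skinned 20 min in 1% Triton X-100 and set to sarcomere length 2.0 or 2.3 μm. Isometric force was read at pCa 6.5–4.5 at 15°C, then repeated with 20 μM peptide. Curves were Hill-fitted and compared by paired t-test.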

[2] = system: skinned mouse ventricular papillary muscle; test: Force-pCa contractility of skinned mouse ventricular papillary muscle; format: cell-based; conditions: 20 μM peptide, 15°C
Procedure, shortened: as §1

[3] = system: skinned mouse EDL muscle fibers; test: Force-pCa contractility of skinned mouse EDL muscle fibers; format: cell-based; conditions: 20 μM peptide; sarcomere length 2.7 μm; 15°C; N = 4
Procedure, shortened: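 Whole EDL from adult C57BL/6 mice was split along the fibres in relaxing buffer and stored at −20°C in 50% glycerol buffer. Fibres were mounted on T-clips, further skinned 20 min in 1% Triton X-100 and set to sarcomere length 2.7 μm. Force was read at pCa 6.5–4.5 at 15°C, before and after adding 20 μM peptide; curves were Hill-fitted.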

mAb TnI-1 = test: Competitive ELISA affinity titration against mAb TnI-1; format: binding; conditions: compared with wild type at ~0.1 μM (Figure 8)
Procedure, shortened: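 Wells coated overnight at 4°C with purified bovine cardiac TnI in pH 7.0 PIPES/KCl/MgCl2 buffer, then blocked with 1% BSA. mAb TnI-1 was added at a preset sub-maximal level together with serial dilutions of biologically or chemically made peptide. Detection used HRP anti-mouse IgG and H2O2-ABTS, read at 420 nm every 5 min for 30 min. Triplicate wells; each assay repeated.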

[4] = molecular target: bovine cardiac α-tropomyosin (bovine, UniProt Q5KR49 1-284); test: ELISA

With “HcTnI-C27: C-terminal 27 amino acid peptide of human cardiac TnI (ENREVGDWRKNIDALSGMEGRKKKFES; left off: Tx3 metal-binding tag, N-terminal, cleaved | SUMO, N-terminal, cleaved)” the “Effect on Ca^2+-sensitization by increasing sarcomere length, rat” value ([1]; SL increased from 2.0 μm to 2.3 μm) was “completely diminishing the Ca^2+-sensitization effect; also recorded: diminished the Ca^2+-sensitization effect”, the “Effect on cooperativity (n), rat, SL 2.0 μm” value ([1]; sarcomere length 2.0 μm, pH 7.0, N = 4) was “small effect on lowering pCa50 and cooperativity” and the “Effect on cooperativity (n), rat, SL 2.3 μm” value ([1]; sarcomere length 2.3 μm, pH 7.0, n = 3) was “significantly decreased Ca^2+ sensitivity and cooperativity (n)”. The “Effect on force-pCa curves, mouse cardiac, both sarcomere lengths” value ([2]; SL 2.0 μm and 2.3 μm) was “right-shifts of the force-pCa curves”, the “Effect on Ca^2+-sensitivity (force-pCa curve), mouse cardiac, SL 2.0 μm” value ([2]; sarcomere length 2.0 μm, N = 3) was “more obvious at sarcomere length of 2.0 μm in the activated state; also recorded: decreased Ca^2+-sensitivity” and the “Effect on cooperativity (n), mouse cardiac, SL 2.0 μm” value ([2]; sarcomere length 2.0 μm, N = 3) was “significantly lowered cooperativity”. For the same molecule, the “Effect on Ca^2+-sensitivity (force-pCa curve), mouse cardiac, SL 2.3 μm” value ([2]; sarcomere length 2.3 μm, n = 4) was “decreased Ca^2+-sensitivity”, the “Effect on myofilament Ca^2+ sensitivity, mouse EDL” value [3] was “myofilament Ca^2+-desensitization effect predominantly in the activated state; also recorded: decreases in myofilament Ca^2+ sensitivity in the activated state at higher Ca^2+ concentrations” and the “Maximum force production, mouse EDL” value [3] was “without change of maximum force production”.

For “HcTnI-C27-H: R192H mutant of the C-terminal 27 amino acid peptide of human cardiac TnI (ENREVGDWHKNIDALSGMEGRKKKFES; left off: Tx3 metal-binding tag, N-terminal, cleaved | SUMO, N-terminal, cleaved)”, the “Effect on competition for mAb TnI-1 compared with wild type peptide” value (mAb TnI-1) was “only minimum effect”.

ENREVGDWRKNIDALSGMEGRKKKFES (peptide, UniProt P19429 184-210, looked up) [C-terminal 27 amino acid peptide of human cardiac TnI (HcTnI-C27), free peptide]: binds [4].
